Source: ChEMBL document CHEMBL4725282, “Discovery of a Conformationally Constrained Oxazolidinone with Improved Safety and Efficacy Profiles for the Treatment of Multidrug-Resistant Tuberculosis” (J Med Chem, 2020)
pIC50: −log10 of the molar value.

Key:
[1] = Mutagenicity in Salmonella typhimurium TA100 up to 1000 ug measured after 48 to 72 hrs in presence of S9 fraction by Ames test; format: toxicity, subcellular; conditions: salmonella enterica subsp. enterica serovar typhimurium, dose <=1000 µg, time 48-72 hrs
In short: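 Mini-Ames, plate incorporation in 6-well format. Bacteria, compound (DMSO vehicle, top 1000 µg/well), and 10% S9 mix or PBS were mixed into molten agar at 45°C and poured over minimal agar, then incubated 37°C for 48-72 h. Revertants were counted manually and the background lawn inspected. A result is positive at ≥2-fold the mean vehicle revertants with a dose-related increase.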

[2] = Mutagenicity in Salmonella typhimurium TA100 up to 1000 ug measured after 48 to 72 hrs in absence of S9 fraction by Ames test; format: toxicity; conditions: salmonella enterica subsp. enterica serovar typhimurium, dose <=1000 µg, time 48-72 hrs
In short: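 Mini-Ames test in S. typhimurium TA100, up to 1000 μg/well, DMSO vehicle. Run with 10% S9 mix or PBS in molten top agar on minimal agar, 37 °C for 48-72 h. Revertants counted manually. Positive if revertants rise ≥2-fold over vehicle mean in a dose-related manner.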

HepG2 = assay: Cytotoxicity against human HepG2 cells assessed as reduction in cell viability measured after 48 hrs by MTT assay; format: cell-based; conditions: HepG2, 48 h
In short: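 Cytotoxicity on Vero or HepG2 cells by MTT assay, run as previously reported.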

[3] = Inhibition of human Nav1.5 expressed in CHO cells at -80 mV holding potential by whole-cell patch-clamp method; format: cell-based
In short: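 CHO cells expressing Nav1.5, whole-cell patch clamp. Extracellular saline with 132 mM NaCl, 10 mM HEPES, pH 7.35; KCl/EGTA/MgATP pipette solution. Holding potential -80 mV, 20 ms step to -10 mV. Final compound concentrations 0.3–30 μM, diluted from DMSO stocks.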

[4] = target: Voltage-gated inwardly rectifying potassium channel KCNH2 (Homo sapiens, UniProt Q12809); assay: Inhibition of human ERG expressed in HEK293 cells by whole cell manual patch clamp method; format: cell-based
Voltage-gated inwardly rectifying potassium channel KCNH2, sequence (Q12809 whole entry): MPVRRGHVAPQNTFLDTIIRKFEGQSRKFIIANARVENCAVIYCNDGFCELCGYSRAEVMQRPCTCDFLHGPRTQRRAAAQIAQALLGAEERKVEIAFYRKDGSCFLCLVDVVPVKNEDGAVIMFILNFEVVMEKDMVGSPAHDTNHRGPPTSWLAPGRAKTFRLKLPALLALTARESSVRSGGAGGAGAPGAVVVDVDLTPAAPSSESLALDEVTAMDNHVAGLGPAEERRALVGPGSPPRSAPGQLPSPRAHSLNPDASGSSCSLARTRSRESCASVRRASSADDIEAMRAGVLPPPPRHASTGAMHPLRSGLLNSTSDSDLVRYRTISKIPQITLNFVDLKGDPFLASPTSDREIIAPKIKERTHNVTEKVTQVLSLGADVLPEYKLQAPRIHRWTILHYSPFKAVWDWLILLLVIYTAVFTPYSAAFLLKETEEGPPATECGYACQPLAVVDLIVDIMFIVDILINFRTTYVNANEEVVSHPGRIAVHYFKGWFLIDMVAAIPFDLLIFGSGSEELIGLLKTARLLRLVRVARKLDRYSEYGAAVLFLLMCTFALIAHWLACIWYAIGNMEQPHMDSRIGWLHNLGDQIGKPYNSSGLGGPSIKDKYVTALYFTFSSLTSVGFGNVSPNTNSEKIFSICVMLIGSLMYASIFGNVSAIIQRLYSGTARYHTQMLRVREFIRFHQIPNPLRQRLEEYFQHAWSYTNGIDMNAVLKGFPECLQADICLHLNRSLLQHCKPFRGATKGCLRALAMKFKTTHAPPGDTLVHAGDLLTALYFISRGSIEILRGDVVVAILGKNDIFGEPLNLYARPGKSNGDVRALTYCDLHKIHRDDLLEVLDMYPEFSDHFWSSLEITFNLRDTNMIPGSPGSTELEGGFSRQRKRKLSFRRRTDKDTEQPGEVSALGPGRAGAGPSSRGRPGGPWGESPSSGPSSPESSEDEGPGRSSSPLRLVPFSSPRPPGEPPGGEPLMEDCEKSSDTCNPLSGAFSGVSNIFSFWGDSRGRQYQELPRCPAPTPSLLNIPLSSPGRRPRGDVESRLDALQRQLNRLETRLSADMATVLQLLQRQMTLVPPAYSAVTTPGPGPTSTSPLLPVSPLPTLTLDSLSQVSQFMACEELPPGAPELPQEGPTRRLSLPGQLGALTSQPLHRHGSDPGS
In short: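 HEK293 cells stably transfected with hERG; currents recorded by whole-cell manual patch clamp at 25 °C, sampled at 10 kHz. Five concentrations (0.3–30 μM) in duplicate for IC50; dofetilide as positive control.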

[5] = Terminal half life in Balb/c mouse at 25 mg/kg, po by LC-MS/MS analysis; format: ADME, organism-based; conditions: in vivo, read-out: beta t1/2 (converted)
In short: (§1)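 Female BALB/c mice, 20-25 g, five per route. Dosed 25 mg/kg p.o. in 0.5% carboxymethyl cellulose or 2.5 mg/kg i.v. in 10% DMSO/saline. Blood sampled 5 min-72 h (p.o.) or 2 min-48 h (i.v.), quantified by LC/MS/MS with ESI+. Parameters by non-compartmental analysis; F = (AUCpo×dose_iv)/(AUCiv×dose_po)×100%.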

[6] = Stability in CD-1 mouse liver microsome at 1 uM measured after 30 mins in absence of NADPH by LC-MS/MS analysis; format: ADME; conditions: microsomes, 0.5 h
In short: (§2)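 Liver microsomes (male CD-1 mouse or pooled human), 1 mg/mL protein, compound 1 µM, 37°C with shaking. Started with 1 mM NADPH or run without cofactor. Quenched with ice-cold ACN/MeOH containing internal standard. Parent quantified by LC-MS/MS; 30 min concentration normalised to time zero.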

[7] = target: T1, Amine oxidase [flavin-containing] A (Homo sapiens, UniProt P21397); assay: Inhibition of recombinant human MAOA expressed in baculovirus infected insect cells using kynuramine as substrate measured after 20 mins by LC-MS/MS analysis
T1 sequence (P21397 whole entry): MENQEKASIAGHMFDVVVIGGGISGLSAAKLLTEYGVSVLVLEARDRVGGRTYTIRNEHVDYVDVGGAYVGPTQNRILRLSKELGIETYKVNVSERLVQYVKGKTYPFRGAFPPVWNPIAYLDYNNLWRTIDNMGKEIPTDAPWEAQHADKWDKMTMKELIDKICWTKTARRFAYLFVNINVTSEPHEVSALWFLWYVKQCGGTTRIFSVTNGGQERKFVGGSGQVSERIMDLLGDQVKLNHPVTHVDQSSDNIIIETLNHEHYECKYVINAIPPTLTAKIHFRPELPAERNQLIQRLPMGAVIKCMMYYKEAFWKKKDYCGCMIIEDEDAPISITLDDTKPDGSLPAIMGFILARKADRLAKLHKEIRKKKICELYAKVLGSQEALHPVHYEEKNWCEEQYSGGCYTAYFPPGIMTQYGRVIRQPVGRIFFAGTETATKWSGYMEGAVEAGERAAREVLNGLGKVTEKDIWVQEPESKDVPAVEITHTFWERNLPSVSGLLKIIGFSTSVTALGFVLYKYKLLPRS
In short: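 Recombinant human MAO-A or MAO-B (50 μg/mL) in 100 mM potassium phosphate pH 7.4 with 5 mM MgCl2. Kynuramine substrate at 50 μM (MAO-A) or 25 μM (MAO-B). […] 4-Hydroxyquinoline formation measured by LC-MS/MS versus vehicle; IC50 derived.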

[8] = MRT (0 to t) in Balb/c mouse at 25 mg/kg, po by LC-MS/MS analysis; format: ADME, organism-based; conditions: in vivo
In short: (§3)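 Female BALB/c mice (20–25 g), five per route. Oral dose 25 mg/kg in 0.5% carboxymethyl cellulose; i.v. dose 2.5 mg/kg in 10% DMSO/physiological saline. Blood sampled 5 min–72 h after p.o. and 2 min–48 h after i.v. Analyte quantified by LC/MS/MS (ESI positive, C18, isocratic methanol/water). Parameters from non-compartmental analysis.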

[9] = Stability in CD-1 mouse liver microsome assessed as parent compound remaining at 1 uM measured after 30 mins in presence of NADPH by LC-MS/MS analysis; format: ADME; conditions: liver microsomes, read-out: Stabilty; in short: as §2
[10] = AUC (0 to infinity) in Balb/c mouse at 2.5 mg/kg, iv by LC-MS/MS analysis; format: ADME, organism-based; set-up: time infinity, route intravenous, dose 2.5 mg/kg; conditions: in vivo; in short: as §3
[11] = Tmax in Balb/c mouse at 2.5 mg/kg, iv by LC-MS/MS analysis; format: ADME, organism-based; conditions: in vivo; in short: as §1
[12] = AUC (0 to infinity) in Balb/c mouse at 25 mg/kg, po by LC-MS/MS analysis; format: ADME, organism-based; set-up: route oral, time infinity, dose 25 mg/kg; conditions: in vivo; in short: as §3
[13] = MRT (0 to infinity) in Balb/c mouse at 2.5 mg/kg, iv by LC-MS/MS analysis; format: ADME, organism-based; conditions: in vivo; in short: as §3
[14] = Toxicity in male Sprague-Dawley rat assessed as abnormalities in urine at 50 to 450 mg/kg/day, po administered for 4 weeks measured within last 7 days of treatment period; format: organism-based; conditions: in vivo, 672 h, dose 50-450 mg/kg/day
In short: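 SD rats, 6-7 weeks old (96 in total), split into vehicle, 50, 150 and 450 mg/kg/day groups of 12 females and 12 males each, given oral doses once daily for 4 weeks, then 2 weeks of recovery. Mortality, body weight, food intake, eyes, urine and neuropsychic signs were observed. Organ and bone marrow histopathology was done on 8 rats per sex per group after the last dose and on the remaining 4 per sex after 14 days of recovery.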

[15] = Toxicity in female Sprague-Dawley rat assessed as change in platelet count at 150 mg/kg/day, po administered for 4 weeks followed by 2 week recovery period (Rvb =1051 +/- 122 10^9/L); format: organism-based; conditions: in vivo, 672 h

| SMILES | Activity [1] | Activity [2] | IC50 (HepG2) | pIC50 [3] | pIC50 [4] | half-life [5] | Stabilty [6] | pIC50 [7] | MRT last [8] | remaining at 0.5 h, 1 µM [9] | AUC(0-inf) [10] | Tmax [11] | AUC(0-inf) [12] | MRT inf [13] | Activity [14] | Activity [15] |
| --- | --- | --- | --- | --- | --- | --- | --- | --- | --- | --- | --- | --- | --- | --- | --- | --- |
| CC(=O)NC[C@@H]1OC(=O)N2c3cc(F)c(N4CC[S+]([O-])CC4)cc3OC[C@@H]12 | Non-Toxic | Non-Toxic | > 64 µg/mL | < 4.52 | < 4.52 | 6.28 h | Stable | < 4.00 | 9.83 h | 100% | 592 ng·h/mL | 0.7 h | 9020 ng·h/mL | 6.22 h | – | – |
| CC(=O)NC[C@@H]1OC(=O)N2c3cc(F)c(N4CCSCC4)cc3OC[C@@H]12 | Non-Toxic | Non-Toxic | > 64 µg/mL | < 4.52 | < 4.52 | 14.7 h | Stable | 4.35 | 7.59 h | 48.7% | 1190 ng·h/mL | – | 7620 ng·h/mL | 0.691 h | Non-Toxic | 787 10^9/L |
